Results taken from ChEMBL document CHEMBL1255240, “The mitochondrion is a site of trypanocidal action of the aromatic diamidine DB75 in bloodstream forms of Trypanosoma brucei” (Antimicrob Agents Chemother, 2008).
Activity calls are given as the source filed them. No cut-off for these calls is given here.

What was measured:
[1] = system: Trypanosoma brucei brucei; assay: Antimicrobial activity against Trypanosoma brucei brucei 427 bloodstream form assessed as reduction in mitochondrial membrane potential at 10 uM after 1 min using rhodamine 123 exclusion test; type: functional; set-up: scale not given: the % may be the effect or the level left
Procedure, shortened: (§1)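 Rat-derived bloodstream cells washed in Tes buffer pH 7.5 (10 mM glucose, 1.0% fatty acid-free BSA) at room temperature. Cells at 10^7/ml pretreated with compound for the stated time, then 250 nM Rh123 for 2 min. Diluted 1:10 and flow cytometry (excitation 507, emission 529 nm) on 20,000 cells. % decrease in mean fluorescence versus untreated cells; at least three independent experiments.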

[2] = system: Trypanosoma brucei brucei; assay: Antimicrobial activity against Trypanosoma brucei brucei 427 bloodstream form assessed as inhibition of mitochondrial ATPase activity at 50 uM after 10 mins; type: functional
Procedure, shortened: (§2)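 Bloodstream-form mitochondrial fraction, 100 μg protein, in 20 mM Tris-HCl pH 7.4 with 15 mM KH2PO4, 0.6 M sorbitol, 10 mM MgSO4 and 2.5 mg/ml fatty acid-free BSA. Pre-incubated 10 min on ice with compound (final 10, 50 or 100 μM; oligomycin 50 μM pretreatment where combined), then 0.20 mM ATP for 30 min at 30°C. Perchloric acid quench; remaining ATP by luciferase against a standard curve, blank subtracted. Activity relative to untreated control (100%). Duplicates; three independent experiments.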

[3] = system: Trypanosoma brucei brucei; assay: Antimicrobial activity against Trypanosoma brucei brucei 427 bloodstream form assessed as reduction in mitochondrial membrane potential at 10 uM after 5 mins using rhodamine 123 exclusion test relative to control; type: functional; set-up: scale not given: the % may be the effect or the level left; procedure, shortened: as §1
[4] = system: Trypanosoma brucei brucei; assay: Antimicrobial activity against Trypanosoma brucei brucei 427 bloodstream form assessed as reduction in mitochondrial membrane potential at 10 uM after 10 mins using rhodamine 123 exclusion test relative to control; type: functional; set-up: scale not given: the % may be the effect or the level left; procedure, shortened: as §1
[5] = system: Trypanosoma brucei brucei; assay: Inhibition of respiration in Trypanosoma brucei brucei 427 bloodstream form mitochondria using glycerol-3-phosphate as substrate at 10 uM; type: functional
Procedure, shortened: (§3)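 Bloodstream trypanosomes were taken from infected rat blood and purified on DE52. They were lysed with glass beads, and a mitochondrial fraction was isolated by differential centrifugation at 0–4°C. Mitochondria at 0.8 mg/ml were held in mannitol/HEPES/EGTA/MgSO4 buffer, pH 7.4, without glucose, with 20 mM L-α-glycerol phosphate as substrate. Compound was added after a stable reading (about 2 min), and O2 consumption was recorded by oxygen electrode at 37°C.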

[6] = system: Trypanosoma brucei brucei; assay: Inhibition of respiration in Trypanosoma brucei brucei 427 bloodstream form mitochondria using glycerol-3-phosphate as substrate at 2 mM; type: functional; procedure, shortened: as §3
[7] = system: Trypanosoma brucei brucei; assay: Antimicrobial activity against Trypanosoma brucei brucei 427 bloodstream form assessed as reduction in mitochondrial membrane potential at 4 uM after 1 min using rhodamine 123 exclusion test; type: functional; set-up: scale not given: the % may be the effect or the level left; procedure, shortened: as §1
[8] = system: Trypanosoma brucei brucei; assay: Antimicrobial activity against Trypanosoma brucei brucei 427 bloodstream form assessed as reduction in mitochondrial membrane potential at 4 uM after 10 mins using rhodamine 123 exclusion test relative to control; type: functional; set-up: scale not given: the % may be the effect or the level left; procedure, shortened: as §1
[9] = system: Trypanosoma brucei brucei; assay: Antimicrobial activity against Trypanosoma brucei brucei 427 bloodstream form assessed as reduction in mitochondrial membrane potential at 10 uM using rhodamine 123 exclusion test; type: functional, organism-based; procedure, shortened: as §1
[10] = Drug uptake in Trypanosoma brucei brucei 427 bloodstream form nucleus at 1 uM after 5 mins by fluorescence microscopy; type: ADME
Procedure, shortened: (§4)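 Cells (about 10^6) incubated with 1.0 μM compound in cBMEM (MEM-based, 10% heat-inactivated FBS) at 37°C, 5% CO2. Aliquots taken at set times, pelleted, and dried films examined by UV fluorescence microscopy. Intrinsic blue fluorescence (excitation 365, emission 465 nm) scored in nucleus and kinetoplast.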

[11] = Drug uptake in Trypanosoma brucei brucei 427 bloodstream form mitochondria at 100 uM after 5 mins by fluorescence microscopy; type: ADME
Procedure, shortened: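 Living cells (10^6/ml) loaded with 25 nM MitoTracker Red CMXRos for 30 min at 37°C, washed, then given 100 μM compound for 5 min. Immobilised in 1.5% agarose (3.0% mixed 1:1) on a cold slide. Viewed with a DAPI-FITC-Texas Red triple filter; pink overlap taken as mitochondrial colocalisation.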

[12] = system: Trypanosoma brucei brucei; assay: Inhibition of respiration in Trypanosoma brucei brucei 427 bloodstream form mitochondria using glycerol-3-phosphate as substrate at 600 uM; type: functional
Procedure, shortened: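 Mitochondrial fraction from rat-derived bloodstream cells, prepared by glass-bead lysis and differential centrifugation (12,000 × g pellet) at 0–4°C. Suspended to 0.8 mg/ml in glucose-free mannitol buffer pH 7.4 with 20 mM L-α-glycerol phosphate as substrate. O2 uptake by oxygen electrode at 37°C; compound added after a stable reading (about 2 min) and recording continued several minutes.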

[13] = system: Trypanosoma brucei brucei; assay: Antimicrobial activity against Trypanosoma brucei brucei 427 bloodstream form assessed as inhibition of mitochondrial ATPase activity pretreated with oligomycin for 10 mins; type: functional; procedure, shortened: as §2
[14] = system: Trypanosoma brucei brucei; assay: Antimicrobial activity against Trypanosoma brucei brucei 427 bloodstream form assessed as inhibition of mitochondrial ATPase activity at 100 uM after 10 mins; type: functional; set-up: scale not given: the % may be the effect or the level left; procedure, shortened: as §2
[15] = system: Trypanosoma brucei brucei; assay: Antimicrobial activity against Trypanosoma brucei brucei 427 bloodstream form assessed as inhibition of glucose-dependent cellular respiration; type: functional, organism-based
Procedure, shortened: (§5)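 Bloodstream trypanosomes from infected rat blood, DE52-purified, washed once in mannitol-based buffer pH 7.4 (220 mM mannitol, 25 mM HEPES, 2 mM EGTA, 5 mM MgSO4) with 20 mM glucose. O2 uptake of 2.0 × 10^6 cells/ml recorded with an oxygen electrode at 37°C. % inhibition from the rates just before vs after compound addition. Two independent experiments.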

[16] = Drug uptake in Trypanosoma brucei brucei 427 bloodstream form kinetoplast at 1 uM after 5 mins by fluorescence microscopy; type: ADME; procedure, shortened: as §4
[17] = system: Trypanosoma brucei brucei; assay: Antimicrobial activity against Trypanosoma brucei brucei 427 bloodstream form assessed as inhibition of glucose-dependent cellular respiration at 300 uM; type: functional, organism-based; procedure, shortened: as §5
[18] = system: Trypanosoma brucei brucei; assay: Antimicrobial activity against Trypanosoma brucei brucei 427 bloodstream form assessed as reduction in mitochondrial membrane potential at 1 uM after 1 min using rhodamine 123 exclusion test; type: functional, organism-based; procedure, shortened: as §1
[19] = system: Trypanosoma brucei brucei; assay: Antimicrobial activity against Trypanosoma brucei brucei 427 bloodstream form assessed as inhibition of mitochondrial ATPase activity 10 uM after 10 mins; type: functional; set-up: scale not given: the % may be the effect or the level left; procedure, shortened: as §2

## N#CC(C#N)=NNc1cccc(Cl)c1 [CARBONYL CYANIDE M-CHLOROPHENYLHYDRAZONE]
[1]
  Activity: 36%
[2]
  Activity: inactive
[3]
  Activity: 51%

## CC(C)[C@@H]1NC(=O)[C@H](C)OC(=O)[C@@H](C(C)C)NC(=O)[C@@H](C(C)C)OC(=O)[C@H](C(C)C)NC(=O)[C@H](C)OC(=O)[C@@H](C(C)C)NC(=O)[C@@H](C(C)C)OC(=O)[C@H](C(C)C)NC(=O)[C@H](C)OC(=O)[C@@H](C(C)C)NC(=O)[C@@H](C(C)C)OC1=O [VALINOMYCIN]
[4]
  Activity: 70%

## O=C(NO)c1ccccc1O
[5]
  inhibition: Active
[6]
  inhibition: Active

## CC[C@H]1/C=C/C=C/C[C@@H](C)[C@H](O)[C@@](C)(O)C(=O)[C@@H](C)[C@H](O)[C@@H](C)C(=O)[C@@H](C)[C@H](O)[C@@H](C)/C=C/C(=O)O[C@@H]2[C@H](C)[C@H](CC1)O[C@]1(CC[C@H](C)[C@H](C[C@@H](C)O)O1)[C@H]2C [OLIGOMYCIN]
[2]
  Activity: 30%
[7]
  Activity: 23%
[8]
  Activity: 50%

## CCCCCC[C@H]1C(=O)O[C@H](C)[C@H](NC(=O)c2cccc(NC=O)c2O)C(=O)O[C@@H](C)[C@@H]1OC(=O)CC(C)C
[9]
  Activity: inactive

## N=C(N)c1ccc(-c2ccc(-c3ccc(C(=N)N)cc3)o2)cc1 [FURAMIDINE]
[1]
  Activity: 57%
[10]
  Drug uptake: Active
[11]
  Drug uptake: Active
[2]
  Activity: 47%
[12]
  inhibition: inactive
[13]
  Activity: Active
[14]
  Activity: 47%
[15]
  IC50: 20 µM
[16]
  Drug uptake: Active
[17]
  Activity: Active
[18]
  Activity: Active
[19]
  Activity: 20%
